Each structure is given as a SMILES string. Values after ≈ are worked out from the molar mass of the structure shown. Active and inactive are the calls of the source. The rule behind the calls is not given here.

Experiment [1] relates to Bacillus subtilis. As to the kind of experiment: Antibacterial activity against Bacillus subtilis ATCC 6633 by agar dilution method. In kind it is functional. (In general: Agar dilution tests growth on a series of plates holding different concentrations.)
Experiment [2] relates to Micrococcus luteus. As to the kind of experiment: Antibacterial activity against Micrococcus luteus ATCC 10240 by agar dilution method. In kind it is functional.
Experiment [3] relates to Staphylococcus aureus. As to the kind of experiment: Antibacterial activity against Staphylococcus aureus ATCC 29213 by agar dilution method. Format: functional.
Experiment [4] concerns Bacillus cereus. As to the kind of experiment: Antibacterial activity against Bacillus cereus ATCC 11778 by agar dilution method. Format: functional.
Experiment [5] relates to Staphylococcus aureus. Put plainly: Antibacterial activity against Staphylococcus aureus NCTC 4163 by agar dilution method. Format: functional.
The test system of experiment [6] is Staphylococcus aureus. Put plainly: Antibacterial activity against Staphylococcus aureus ATCC 25923 by agar dilution method. In kind it is functional.
Experiment [7] relates to Staphylococcus epidermidis. As to the kind of experiment: Antibacterial activity against Staphylococcus epidermidis ATCC 12228 by agar dilution method. In kind it is functional.
Experiment [8] deals with Micrococcus luteus. Put plainly: Antibacterial activity against Micrococcus luteus ATCC 9341 by agar dilution method. In kind it is functional.
The subject of experiment [9] is Staphylococcus aureus. As to the kind of experiment: Antibacterial activity against Staphylococcus aureus ATCC 6538 by agar dilution method. In kind it is functional.
Experiment [10] has as its target DNA gyrase (Staphylococcus aureus) (UniProt P0A0K8+P20831). Put plainly: Inhibition of Staphylococcus aureus gyrase using […] DNA as substrate after 1 hr by agarose gel electrophoresis. In kind it is protein-complex assay. To be noted: in the assay text read “relaxed” for “supercoiled”. In a few lines: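 The enzyme was incubated in the manufacturer's supercoiling assay buffer with varying compound concentrations at 37 °C for 1 h. Samples were run on a 1% agarose gel in TAE for 3 h at 50 V, stained with ethidium bromide and viewed under UV.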

In experiment [11] the test system is Staphylococcus aureus. As to the kind of experiment: (§1) Inhibition of Staphylococcus aureus topoisomerase 4 assessed as inhibition of decatenation of kDNA after 1 hr by agarose gel electrophoresis. In a few lines: (§2)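 kDNA was incubated with 1 unit of topoisomerase IV in decatenation assay buffer with varying compound concentrations at 37 °C for 1 h. Reactions were stopped with 2x STOP buffer plus chloroform/iso-amyl alcohol and run on a 1% agarose gel in TAE for 1.5 h at 80 V, then stained with ethidium bromide. IC50 was the concentration preventing 50% conversion of kDNA to decatenated minicircles, derived from gel densitometry.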

A short description of experiment [12]: as §1. In short, it runs like this: as §2

DNA gyrase (Staphylococcus aureus), sequence (P0A0K8 2-644 limits assumed): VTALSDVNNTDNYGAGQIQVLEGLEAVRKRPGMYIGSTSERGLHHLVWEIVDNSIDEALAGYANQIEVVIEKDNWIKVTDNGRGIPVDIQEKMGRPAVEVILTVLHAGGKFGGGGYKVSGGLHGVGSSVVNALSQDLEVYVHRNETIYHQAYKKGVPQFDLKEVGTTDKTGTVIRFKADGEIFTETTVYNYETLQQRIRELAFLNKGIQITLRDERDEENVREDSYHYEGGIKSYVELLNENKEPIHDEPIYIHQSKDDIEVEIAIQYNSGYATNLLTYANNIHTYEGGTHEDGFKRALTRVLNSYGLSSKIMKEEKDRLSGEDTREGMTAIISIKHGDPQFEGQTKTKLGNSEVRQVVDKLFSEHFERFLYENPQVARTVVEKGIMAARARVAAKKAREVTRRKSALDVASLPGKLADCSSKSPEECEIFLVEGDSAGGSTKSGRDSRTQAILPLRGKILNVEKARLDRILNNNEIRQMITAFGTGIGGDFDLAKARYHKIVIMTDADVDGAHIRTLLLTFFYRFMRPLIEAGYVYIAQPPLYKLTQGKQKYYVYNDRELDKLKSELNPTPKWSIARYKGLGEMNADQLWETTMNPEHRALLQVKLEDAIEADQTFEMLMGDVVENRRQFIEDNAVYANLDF
DNA gyrase (Staphylococcus aureus), sequence (P20831 whole entry partner): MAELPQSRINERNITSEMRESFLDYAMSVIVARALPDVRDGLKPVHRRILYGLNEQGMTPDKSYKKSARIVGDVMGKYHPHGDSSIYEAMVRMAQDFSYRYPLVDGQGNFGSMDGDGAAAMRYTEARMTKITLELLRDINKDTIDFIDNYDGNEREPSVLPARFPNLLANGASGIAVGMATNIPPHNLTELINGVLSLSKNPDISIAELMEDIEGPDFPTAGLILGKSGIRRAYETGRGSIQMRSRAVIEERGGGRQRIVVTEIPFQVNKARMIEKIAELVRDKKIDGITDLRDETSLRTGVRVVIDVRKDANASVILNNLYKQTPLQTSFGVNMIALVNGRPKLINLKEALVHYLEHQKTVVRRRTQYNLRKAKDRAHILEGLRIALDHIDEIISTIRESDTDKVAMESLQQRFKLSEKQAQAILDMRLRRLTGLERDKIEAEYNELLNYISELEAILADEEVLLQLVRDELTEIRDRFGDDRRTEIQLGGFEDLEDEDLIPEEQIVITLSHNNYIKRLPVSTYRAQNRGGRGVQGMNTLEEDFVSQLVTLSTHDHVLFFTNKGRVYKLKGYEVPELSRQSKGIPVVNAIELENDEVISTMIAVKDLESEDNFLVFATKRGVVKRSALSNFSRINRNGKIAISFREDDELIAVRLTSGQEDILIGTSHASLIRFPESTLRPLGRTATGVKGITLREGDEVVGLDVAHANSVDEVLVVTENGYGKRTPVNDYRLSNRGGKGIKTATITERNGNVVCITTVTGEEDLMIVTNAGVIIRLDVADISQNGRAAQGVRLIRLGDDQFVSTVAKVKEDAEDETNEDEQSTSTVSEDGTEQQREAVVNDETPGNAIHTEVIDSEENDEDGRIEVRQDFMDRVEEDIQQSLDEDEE

For `O=C(NNC(=S)Nc1ccccc1Br)c1cc2ccccc2[nH]1`, the MIC – broadly, the least concentration at which growth counts as inhibited – turned out to be 200 µg/mL (≈ 514 µM) in [1]; 100 µg/mL (≈ 257 µM) in [2]; 100 µg/mL (≈ 257 µM) in [3]; 200 µg/mL (≈ 514 µM) in experiment [4]; 200 µg/mL (≈ 514 µM) in experiment [5]; 100 µg/mL (≈ 257 µM) in experiment [6]. In addition, the MIC in experiment [7] is 200 µg/mL (≈ 514 µM); in experiment [8] it was 100 µg/mL (≈ 257 µM); in experiment [9], 200 µg/mL (≈ 514 µM).
Take `O=C(NNC(=S)Nc1ccc(F)cc1)c1cc2ccccc2[nH]1`: the MIC in experiment [1] came out at 100 µg/mL (≈ 305 µM); in experiment [2] it was 25 µg/mL (≈ 76.1 µM); in [3], 100 µg/mL (≈ 305 µM); in [4] it was 100 µg/mL (≈ 305 µM); in experiment [5], 100 µg/mL (≈ 305 µM); in experiment [6] it was 100 µg/mL (≈ 305 µM). Besides, the MIC amounted to 100 µg/mL (≈ 305 µM) in [7], 50 µg/mL (≈ 152 µM) in [8] and 100 µg/mL (≈ 305 µM) in [9].
`Cc1nnsc1C(=O)NNC(=S)Nc1ccc(Cl)cc1`: the MIC in [1] is 50 µg/mL (≈ 153 µM); in [2], 50 µg/mL (≈ 153 µM); in experiment [3], 50 µg/mL (≈ 153 µM); in [4] it was 50 µg/mL (≈ 153 µM); in experiment [5] it was 100 µg/mL (≈ 305 µM); in experiment [6], 50 µg/mL (≈ 153 µM). Further, the MIC worked out at 50 µg/mL (≈ 153 µM) in [7], 100 µg/mL (≈ 305 µM) in experiment [8] and 100 µg/mL (≈ 305 µM) in [9].
In the case of `Cc1nnsc1C(=O)NNC(=S)Nc1ccc([N+](=O)[O-])cc1`, the MIC in experiment [1] came to 100 µg/mL (≈ 296 µM); in [2] it was 50 µg/mL (≈ 148 µM); in experiment [3], 200 µg/mL (≈ 591 µM); in experiment [4], 100 µg/mL (≈ 296 µM); in experiment [5], 100 µg/mL (≈ 296 µM); in experiment [6] it was 100 µg/mL (≈ 296 µM). For the same compound, the MIC in experiment [7], in experiment [8] and in experiment [9] was 100 µg/mL (≈ 296 µM) throughout. The inhibition entry in [10] and in experiment [11] was “inactive” throughout.
Turning to `Cc1nnsc1C(=O)NNC(=S)Nc1cccc(F)c1`, the MIC in experiment [1] stood at 400 µg/mL (≈ 1280 µM); in experiment [2], 100 µg/mL (≈ 321 µM); in experiment [3] it was 400 µg/mL (≈ 1280 µM); in [4], 400 µg/mL (≈ 1280 µM); in [5] it was 200 µg/mL (≈ 642 µM); in experiment [6] it was 200 µg/mL (≈ 642 µM). Further, the MIC in experiment [7] amounted to 400 µg/mL (≈ 1280 µM); in experiment [8] it was 200 µg/mL (≈ 642 µM); in experiment [9] it was 400 µg/mL (≈ 1280 µM).
Turning to `O=C(NNC(=S)Nc1ccc(F)cc1F)c1cc2ccccc2[nH]1`, the MIC in experiment [1] worked out at 100 µg/mL (≈ 289 µM); in experiment [2], 25 µg/mL (≈ 72.2 µM); in experiment [3], 200 µg/mL (≈ 577 µM); in experiment [4], 100 µg/mL (≈ 289 µM); in [5], 100 µg/mL (≈ 289 µM); in experiment [6], 100 µg/mL (≈ 289 µM). The MIC in experiment [7], in experiment [8] and in experiment [9] was 100 µg/mL (≈ 289 µM) in each case. For the same compound, the IC50 (usually the concentration needed to halve the response being measured) in [12] came out at 295 µM.
In the case of `O=C(O)c1cn(C2CC2)c2cc(N3CCNCC3)c(F)cc2c1=O` [CIPROFLOXACIN], the MIC in experiment [1] is less than 0.125 µg/mL; in experiment [2], 2 µg/mL (≈ 6.04 µM); in experiment [3], 0.5 µg/mL (≈ 1.51 µM); in experiment [4], 1 µg/mL (≈ 3.02 µM); in experiment [5], 0.5 µg/mL (≈ 1.51 µM); in [6], 0.5 µg/mL (≈ 1.51 µM). The MIC in experiment [7] was 0.5 µg/mL (≈ 1.51 µM); in [8] it was 4 µg/mL (≈ 12.1 µM); in experiment [9] it was 0.5 µg/mL (≈ 1.51 µM).
Turning to `O=C(NNC(=S)Nc1ccccc1F)c1cc2ccccc2[nH]1`, the MIC in [1] was determined as 100 µg/mL (≈ 305 µM); in experiment [2] it was 100 µg/mL (≈ 305 µM); in experiment [3], 200 µg/mL (≈ 609 µM); in [4], 200 µg/mL (≈ 609 µM); in experiment [5], 200 µg/mL (≈ 609 µM); in experiment [6], 100 µg/mL (≈ 305 µM). For the same compound, the MIC in experiment [7] amounted to 200 µg/mL (≈ 609 µM); in experiment [8] it was 100 µg/mL (≈ 305 µM); in experiment [9], 200 µg/mL (≈ 609 µM).
Turning to `Cc1nnsc1C(=O)NNC(=S)Nc1ccccc1C(F)(F)F`, the MIC in experiment [1] amounted to 200 µg/mL (≈ 553 µM); in experiment [2] it was 200 µg/mL (≈ 553 µM); in experiment [3], 200 µg/mL (≈ 553 µM); in [4], 400 µg/mL (≈ 1110 µM); in experiment [5], 100 µg/mL (≈ 277 µM); in experiment [6] it was 50 µg/mL (≈ 138 µM). Also, the values for the MIC in experiment [7], in [8] and in [9] were 200 µg/mL (≈ 553 µM), 200 µg/mL (≈ 553 µM) and 400 µg/mL (≈ 1110 µM), respectively.
On to `Cc1nnsc1C(=O)NNC(=S)Nc1ccc(F)cc1`, for which the MIC in experiment [1] is 200 µg/mL (≈ 642 µM); in experiment [2], 100 µg/mL (≈ 321 µM); in experiment [3] it was 400 µg/mL (≈ 1280 µM); in experiment [4], 200 µg/mL (≈ 642 µM); in [5] it was 400 µg/mL (≈ 1280 µM); in [6] it was 200 µg/mL (≈ 642 µM). For the same compound, the MIC was determined as 200 µg/mL (≈ 642 µM) in [7], 100 µg/mL (≈ 321 µM) in [8] and 400 µg/mL (≈ 1280 µM) in experiment [9].
In the case of `Cc1nnsc1C(=O)NNC(=S)Nc1ccc(Cl)cc1Cl`, the MIC in experiment [1], in experiment [2], in [3], in experiment [4], in experiment [5] and in [6] was 100 µg/mL (≈ 276 µM) each time. The MIC in experiment [7], in experiment [8] and in experiment [9] was 100 µg/mL (≈ 276 µM) each time.
Take `Cc1nnsc1C(=O)NNC(=S)Nc1ccc(Br)cc1`: the MIC in experiment [1] worked out at 100 µg/mL (≈ 269 µM); in experiment [2], 100 µg/mL (≈ 269 µM); in experiment [3] it was 200 µg/mL (≈ 537 µM); in experiment [4], 100 µg/mL (≈ 269 µM); in experiment [5] it was 200 µg/mL (≈ 537 µM); in experiment [6], 100 µg/mL (≈ 269 µM). Besides, the MIC in experiment [7] came out at 200 µg/mL (≈ 537 µM); in experiment [8], 50 µg/mL (≈ 134 µM); in experiment [9] it was 200 µg/mL (≈ 537 µM). Also, the IC50 in experiment [12] is 403 µM.
As for `O=C(NNC(=S)Nc1ccc([N+](=O)[O-])cc1)c1cc2ccccc2[nH]1`, the MIC in [1], in [2], in experiment [3], in experiment [4], in experiment [5] and in experiment [6] was 50 µg/mL (≈ 141 µM) in each case. The MIC in experiment [7], in experiment [8] and in [9] was 50 µg/mL (≈ 141 µM) in each case. Moreover, the IC50 in experiment [12] stood at 14 µM.
`Cc1nnsc1C(=O)NNC(=S)Nc1cc(F)ccc1F`: the MIC was 200 µg/mL (≈ 607 µM) in [1]; 200 µg/mL (≈ 607 µM) in experiment [2]; 400 µg/mL (≈ 1210 µM) in experiment [3]; 400 µg/mL (≈ 1210 µM) in experiment [4]; 400 µg/mL (≈ 1210 µM) in experiment [5]; 200 µg/mL (≈ 607 µM) in experiment [6]. In addition, the MIC in [7] came out at 400 µg/mL (≈ 1210 µM); in experiment [8] it was 100 µg/mL (≈ 304 µM); in [9], 400 µg/mL (≈ 1210 µM).
As to `Cc1nnsc1C(=O)NNC(=S)Nc1ccccc1`, the MIC in experiment [1] was 400 µg/mL (≈ 1360 µM); in [2] it was 200 µg/mL (≈ 682 µM); in [3], 400 µg/mL (≈ 1360 µM); in experiment [4] it was 400 µg/mL (≈ 1360 µM); in experiment [5] it was 400 µg/mL (≈ 1360 µM); in experiment [6], 400 µg/mL (≈ 1360 µM). Besides, the MIC amounted to 400 µg/mL (≈ 1360 µM) in experiment [7], 100 µg/mL (≈ 341 µM) in [8] and 400 µg/mL (≈ 1360 µM) in experiment [9].
